Source: ChEMBL document CHEMBL1132256, “Structure-activity relationships for substituted bis(acridine-4-carboxamides): a new class of anticancer agents” (J Med Chem, 1999)

Tested on: Lewis lung carcinoma cell line
Assay: Inhibitory activity of tested against Murine Lewis lung carcinoma
Type: functional, cell-based
Conditions: Mus musculus
Procedure, shortened: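 Lewis lung carcinoma (LLTC) cells at 10^3 cells/well, 4-day continuous drug exposure, growth read by sulforhodamine assay. IC50 (nM) = concentration giving 50% of control cell number. Duplicate independent assays, CV ca. 25%.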

Row | SMILES | IC50
1 | CN(CCCNC(=O)c1cccc2cc3cccc(-c4ccccc4)c3nc12)CCCNC(=O)c1cccc2cc3cccc(-c4ccccc4)c3nc12 | 1080 nM
2 | Cc1ccc2cc3ccccc3nc2c1C(=O)NCCCN(C)CCCNC(=O)c1c(C)ccc2cc3ccccc3nc12 | 2400 nM
3 | CN(CCCNC(=O)c1cccc2cc3c(Cl)cccc3nc12)CCCNC(=O)c1cccc2cc3c(Cl)cccc3nc12 | 123 nM
4 | Cc1ccc(C(=O)NCCCN(C)CCCNC(=O)c2ccc(C)c3cc4ccccc4nc23)c2nc3ccccc3cc12 | 14 nM
5 | Cc1ccc2nc3c(C(=O)NCCCN(C)CCCNC(=O)c4cccc5cc6cc(C)ccc6nc45)cccc3cc2c1 | 73 nM

Tested on: Jurkat
Assay: Ratio of inhibitory activity against doxorubicin resistant jurkat cells to inhibitory activity against wild type human jurkat cells
Type: functional
Conditions: not given
Procedure, shortened: (§1)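 Wild-type Jurkat (JLC) and its amsacrine-resistant (JLA) or doxorubicin-resistant (JLD) sublines each seeded at 3.75 × 10^3 cells/well, 4 days with drug, sulforhodamine read-out. IC50 (nM) for 50% of control cell number; ratio = resistant-line IC50 divided by JLC IC50. Duplicate assays, CV ca. 25%.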

Row | SMILES | Ratio
6 | CN(CCCNC(=O)c1cccc2cc3cccc(-c4ccccc4)c3nc12)CCCNC(=O)c1cccc2cc3cccc(-c4ccccc4)c3nc12 | 0.8
7 | Cc1ccc2cc3ccccc3nc2c1C(=O)NCCCN(C)CCCNC(=O)c1c(C)ccc2cc3ccccc3nc12 | 1
8 | CN(CCCNC(=O)c1cccc2cc3c(Cl)cccc3nc12)CCCNC(=O)c1cccc2cc3c(Cl)cccc3nc12 | 1.2
9 | Cc1ccc(C(=O)NCCCN(C)CCCNC(=O)c2ccc(C)c3cc4ccccc4nc23)c2nc3ccccc3cc12 | 1
10 | Cc1ccc2nc3c(C(=O)NCCCN(C)CCCNC(=O)c4cccc5cc6cc(C)ccc6nc45)cccc3cc2c1 | 1.1

Tested on: Jurkat
Assay: Ratio of inhibitory activity against amsacrine resistant jurkat cells to inhibitory activity against wild type human jurkat cells
Type: functional
Conditions: not given
Procedure, shortened: as §1

Row | SMILES | Ratio
11 | CN(CCCNC(=O)c1cccc2cc3cccc(-c4ccccc4)c3nc12)CCCNC(=O)c1cccc2cc3cccc(-c4ccccc4)c3nc12 | 0.5
12 | Cc1ccc2cc3ccccc3nc2c1C(=O)NCCCN(C)CCCNC(=O)c1c(C)ccc2cc3ccccc3nc12 | 0.9
13 | CN(CCCNC(=O)c1cccc2cc3c(Cl)cccc3nc12)CCCNC(=O)c1cccc2cc3c(Cl)cccc3nc12 | 0.8
14 | Cc1ccc(C(=O)NCCCN(C)CCCNC(=O)c2ccc(C)c3cc4ccccc4nc23)c2nc3ccccc3cc12 | 0.6
15 | Cc1ccc2nc3c(C(=O)NCCCN(C)CCCNC(=O)c4cccc5cc6cc(C)ccc6nc45)cccc3cc2c1 | 0.9

Tested on: HT-29
Assay: inhibitory activity against colon HT-29 cell line.
Type: functional
Conditions: Homo sapiens
Procedure, shortened: (§2)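 Tested in the NCI human cell line panel. GI50 = drug concentration (nM) giving growth inhibition to 50% of controls; values below 10 nM were taken as 10 nM in calculations.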

Row | SMILES | GI50
16 | CN(CCCNC(=O)c1cccc2cc3cccc(-c4ccccc4)c3nc12)CCCNC(=O)c1cccc2cc3cccc(-c4ccccc4)c3nc12 | 1620 nM
17 | Cc1ccc2cc3ccccc3nc2c1C(=O)NCCCN(C)CCCNC(=O)c1c(C)ccc2cc3ccccc3nc12 | 1430 nM
18 | CN(CCCNC(=O)c1cccc2cc3c(Cl)cccc3nc12)CCCNC(=O)c1cccc2cc3c(Cl)cccc3nc12 | 120 nM
19 | Cc1ccc(C(=O)NCCCN(C)CCCNC(=O)c2ccc(C)c3cc4ccccc4nc23)c2nc3ccccc3cc12 | < 10 nM
20 | Cc1ccc2nc3c(C(=O)NCCCN(C)CCCNC(=O)c4cccc5cc6cc(C)ccc6nc45)cccc3cc2c1 | 34 nM

Tested on: MCF7
Assay: inhibitory activity against multi drug resistant MCF cell line.
Type: functional
Conditions: Homo sapiens, in the assay text read “MCF7 cell line” for “multi drug resistant MCF cell line”
Procedure, shortened: as §2

Row | SMILES | GI50
21 | CN(CCCNC(=O)c1cccc2cc3cccc(-c4ccccc4)c3nc12)CCCNC(=O)c1cccc2cc3cccc(-c4ccccc4)c3nc12 | 1020 nM
22 | Cc1ccc2cc3ccccc3nc2c1C(=O)NCCCN(C)CCCNC(=O)c1c(C)ccc2cc3ccccc3nc12 | 3030 nM
23 | CN(CCCNC(=O)c1cccc2cc3c(Cl)cccc3nc12)CCCNC(=O)c1cccc2cc3c(Cl)cccc3nc12 | 614 nM
24 | Cc1ccc(C(=O)NCCCN(C)CCCNC(=O)c2ccc(C)c3cc4ccccc4nc23)c2nc3ccccc3cc12 | 54 nM
25 | Cc1ccc2nc3c(C(=O)NCCCN(C)CCCNC(=O)c4cccc5cc6cc(C)ccc6nc45)cccc3cc2c1 | 190 nM

Tested on: CAKI-1
Assay: inhibitory activity against renal tumor […] cell line.
Type: functional
Conditions: Homo sapiens
Procedure, shortened: as §2

Row | SMILES | GI50
26 | CN(CCCNC(=O)c1cccc2cc3cccc(-c4ccccc4)c3nc12)CCCNC(=O)c1cccc2cc3cccc(-c4ccccc4)c3nc12 | 12000 nM
27 | Cc1ccc2cc3ccccc3nc2c1C(=O)NCCCN(C)CCCNC(=O)c1c(C)ccc2cc3ccccc3nc12 | 6360 nM
28 | CN(CCCNC(=O)c1cccc2cc3c(Cl)cccc3nc12)CCCNC(=O)c1cccc2cc3c(Cl)cccc3nc12 | 450 nM
29 | Cc1ccc(C(=O)NCCCN(C)CCCNC(=O)c2ccc(C)c3cc4ccccc4nc23)c2nc3ccccc3cc12 | 42 nM
30 | Cc1ccc2nc3c(C(=O)NCCCN(C)CCCNC(=O)c4cccc5cc6cc(C)ccc6nc45)cccc3cc2c1 | 268 nM

Tested on: P388
Assay: Inhibitory activity against Murine […]
Type: functional, cell-based
Conditions: Mus musculus
Procedure, shortened: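 Murine P388 leukemia cells seeded at 4.5 × 10^3 cells/well, cultured 3 days with drug; growth measured by [3H]TdR uptake. IC50 = drug concentration (nM) reducing cell number to 50% of controls. Independent assays in duplicate, CV ca. 25%.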

Row | SMILES | IC50
31 | CN(CCCNC(=O)c1cccc2cc3cccc(-c4ccccc4)c3nc12)CCCNC(=O)c1cccc2cc3cccc(-c4ccccc4)c3nc12 | 1230 nM
32 | Cc1ccc2cc3ccccc3nc2c1C(=O)NCCCN(C)CCCNC(=O)c1c(C)ccc2cc3ccccc3nc12 | 3500 nM
33 | CN(CCCNC(=O)c1cccc2cc3c(Cl)cccc3nc12)CCCNC(=O)c1cccc2cc3c(Cl)cccc3nc12 | 750 nM
34 | Cc1ccc(C(=O)NCCCN(C)CCCNC(=O)c2ccc(C)c3cc4ccccc4nc23)c2nc3ccccc3cc12 | 170 nM
35 | Cc1ccc2nc3c(C(=O)NCCCN(C)CCCNC(=O)c4cccc5cc6cc(C)ccc6nc45)cccc3cc2c1 | 270 nM

Tested on: SK-OV-3
Assay: inhibitory activity against ovarian carcinoma SKOV3 cell line.
Type: functional
Conditions: Homo sapiens
Procedure, shortened: as §2

Row | SMILES | GI50
36 | CN(CCCNC(=O)c1cccc2cc3cccc(-c4ccccc4)c3nc12)CCCNC(=O)c1cccc2cc3cccc(-c4ccccc4)c3nc12 | 12000 nM
37 | Cc1ccc2cc3ccccc3nc2c1C(=O)NCCCN(C)CCCNC(=O)c1c(C)ccc2cc3ccccc3nc12 | 13000 nM
38 | CN(CCCNC(=O)c1cccc2cc3c(Cl)cccc3nc12)CCCNC(=O)c1cccc2cc3c(Cl)cccc3nc12 | 1070 nM
39 | Cc1ccc(C(=O)NCCCN(C)CCCNC(=O)c2ccc(C)c3cc4ccccc4nc23)c2nc3ccccc3cc12 | 1170 nM
40 | Cc1ccc2nc3c(C(=O)NCCCN(C)CCCNC(=O)c4cccc5cc6cc(C)ccc6nc45)cccc3cc2c1 | 1180 nM

Tested on: HCT-116
Assay: inhibitory activity against colon HCT116 cell line.
Type: functional
Conditions: Homo sapiens
Procedure, shortened: as §2

Row | SMILES | GI50
41 | CN(CCCNC(=O)c1cccc2cc3cccc(-c4ccccc4)c3nc12)CCCNC(=O)c1cccc2cc3cccc(-c4ccccc4)c3nc12 | 5060 nM
42 | Cc1ccc2cc3ccccc3nc2c1C(=O)NCCCN(C)CCCNC(=O)c1c(C)ccc2cc3ccccc3nc12 | 446 nM
43 | CN(CCCNC(=O)c1cccc2cc3c(Cl)cccc3nc12)CCCNC(=O)c1cccc2cc3c(Cl)cccc3nc12 | 216 nM
44 | Cc1ccc(C(=O)NCCCN(C)CCCNC(=O)c2ccc(C)c3cc4ccccc4nc23)c2nc3ccccc3cc12 | < 10 nM
45 | Cc1ccc2nc3c(C(=O)NCCCN(C)CCCNC(=O)c4cccc5cc6cc(C)ccc6nc45)cccc3cc2c1 | 12 nM

Tested on: NCI/ADR-RES
Assay: inhibitory activity against multi drug resistant NCI/ADR cell line.
Type: functional
Conditions: Homo sapiens
Procedure, shortened: as §2

Row | SMILES | GI50
46 | CN(CCCNC(=O)c1cccc2cc3cccc(-c4ccccc4)c3nc12)CCCNC(=O)c1cccc2cc3cccc(-c4ccccc4)c3nc12 | 1790 nM
47 | Cc1ccc2cc3ccccc3nc2c1C(=O)NCCCN(C)CCCNC(=O)c1c(C)ccc2cc3ccccc3nc12 | 16000 nM
48 | CN(CCCNC(=O)c1cccc2cc3c(Cl)cccc3nc12)CCCNC(=O)c1cccc2cc3c(Cl)cccc3nc12 | 624 nM
49 | Cc1ccc(C(=O)NCCCN(C)CCCNC(=O)c2ccc(C)c3cc4ccccc4nc23)c2nc3ccccc3cc12 | 77 nM
50 | Cc1ccc2nc3c(C(=O)NCCCN(C)CCCNC(=O)c4cccc5cc6cc(C)ccc6nc45)cccc3cc2c1 | 480 nM

Tested on: Jurkat
Assay: Concentration required to inhibit 50% growth of human Jurkat cells
Type: functional, cell-based
Conditions: not given
Procedure, shortened: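 Jurkat leukemia (JLC) cells seeded at 3.75 × 10^3 cells/well and exposed to drug for 4 days; growth measured by sulforhodamine assay. IC50 = drug concentration (nM) reducing cell number to 50% of control cultures. Independent assays in duplicate, coefficients of variation ca. 25%.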

Row | SMILES | IC50
51 | CN(CCCNC(=O)c1cccc2cc3cccc(-c4ccccc4)c3nc12)CCCNC(=O)c1cccc2cc3cccc(-c4ccccc4)c3nc12 | 2540 nM
52 | Cc1ccc2cc3ccccc3nc2c1C(=O)NCCCN(C)CCCNC(=O)c1c(C)ccc2cc3ccccc3nc12 | 1300 nM
53 | CN(CCCNC(=O)c1cccc2cc3c(Cl)cccc3nc12)CCCNC(=O)c1cccc2cc3c(Cl)cccc3nc12 | 238 nM
54 | Cc1ccc(C(=O)NCCCN(C)CCCNC(=O)c2ccc(C)c3cc4ccccc4nc23)c2nc3ccccc3cc12 | 41 nM
55 | Cc1ccc2nc3c(C(=O)NCCCN(C)CCCNC(=O)c4cccc5cc6cc(C)ccc6nc45)cccc3cc2c1 | 275 nM
